The values below come from ChEMBL document CHEMBL3785023, “Development and Pharmacological Characterization of Selective Blockers of 2-Arachidonoyl Glycerol Degradation with Efficacy in Rodent Models of Multiple Sclerosis and Pain” (J Med Chem, 2016).

The IC50 is the midpoint of a concentration-inhibition curve.

In experiment [1] the target is T1, Fatty-acid amide hydrolase 1 (Mus musculus, UniProt O08914).
T1 sequence (O08914 whole entry): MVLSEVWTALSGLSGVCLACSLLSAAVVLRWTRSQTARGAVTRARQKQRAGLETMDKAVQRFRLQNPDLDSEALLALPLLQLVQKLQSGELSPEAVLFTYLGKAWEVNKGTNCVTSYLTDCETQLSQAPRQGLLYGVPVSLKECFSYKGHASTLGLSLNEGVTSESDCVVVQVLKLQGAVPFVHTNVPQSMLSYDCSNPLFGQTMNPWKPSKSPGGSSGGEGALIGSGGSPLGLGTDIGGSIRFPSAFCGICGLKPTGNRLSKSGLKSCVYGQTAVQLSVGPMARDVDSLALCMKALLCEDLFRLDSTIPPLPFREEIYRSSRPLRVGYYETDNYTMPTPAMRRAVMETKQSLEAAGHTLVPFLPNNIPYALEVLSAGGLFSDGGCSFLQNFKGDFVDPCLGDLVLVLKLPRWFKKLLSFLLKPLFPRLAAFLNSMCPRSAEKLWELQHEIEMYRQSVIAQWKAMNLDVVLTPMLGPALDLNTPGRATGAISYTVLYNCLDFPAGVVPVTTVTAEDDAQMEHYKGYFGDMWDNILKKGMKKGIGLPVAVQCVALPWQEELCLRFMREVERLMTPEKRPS
Briefly: Inhibition of FAAH in mouse brain membrane using [13C]oleamide as substrate by LC-MS analysis. Type of experiment: cell membranes.

Experiment [2] concerns the target T2, Monoglyceride lipase (Homo sapiens, UniProt Q99685).
T2 sequence (Q99685 whole entry): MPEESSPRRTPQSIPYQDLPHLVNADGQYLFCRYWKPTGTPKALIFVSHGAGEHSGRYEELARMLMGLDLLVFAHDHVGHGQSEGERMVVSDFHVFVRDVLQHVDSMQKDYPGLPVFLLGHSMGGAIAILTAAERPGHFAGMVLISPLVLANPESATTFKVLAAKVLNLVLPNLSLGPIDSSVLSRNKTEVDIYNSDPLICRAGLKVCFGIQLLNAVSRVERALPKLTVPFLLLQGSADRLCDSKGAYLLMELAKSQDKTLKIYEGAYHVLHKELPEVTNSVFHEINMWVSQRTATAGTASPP
Put plainly: Inhibition of recombinant C-terminal His6-tagged human MAGL expressed in Escherichia coli using 2-arachidonoyl-[3H]-glycerol as substrate incubated for 20 mins by scintillation counting method.

For experiment [3], the target named is T3, Fatty-acid amide hydrolase 1 (Homo sapiens, UniProt O00519).
T3 sequence (O00519 whole entry): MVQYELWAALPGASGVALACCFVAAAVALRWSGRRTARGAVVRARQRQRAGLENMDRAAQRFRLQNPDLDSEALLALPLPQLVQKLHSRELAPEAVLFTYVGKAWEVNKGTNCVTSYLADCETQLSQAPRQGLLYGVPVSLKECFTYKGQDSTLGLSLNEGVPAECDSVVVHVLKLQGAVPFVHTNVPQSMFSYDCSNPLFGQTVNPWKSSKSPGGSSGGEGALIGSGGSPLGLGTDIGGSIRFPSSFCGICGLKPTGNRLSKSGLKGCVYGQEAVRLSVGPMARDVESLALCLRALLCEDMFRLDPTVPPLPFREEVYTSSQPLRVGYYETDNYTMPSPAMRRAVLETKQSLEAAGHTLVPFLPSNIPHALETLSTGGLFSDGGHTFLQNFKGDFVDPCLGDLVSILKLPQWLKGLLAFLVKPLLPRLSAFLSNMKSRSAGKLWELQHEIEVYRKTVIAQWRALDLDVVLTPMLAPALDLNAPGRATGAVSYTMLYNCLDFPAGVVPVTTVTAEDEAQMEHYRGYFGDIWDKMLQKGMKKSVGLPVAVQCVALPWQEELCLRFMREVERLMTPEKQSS
Briefly: Inhibition of recombinant C-terminal His-tagged human FAAH expressed in sf21 cells using N-arachidonoyl-[14C]-ethanolamine as substrate assessed as reduction in [14C]ethanolamine production incubated for 30 mins by scintillation counting method. An outline of the steps: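 Human recombinant FAAH (2 µg/sample) incubated in 50 mM Tris-HCl, pH 9.5, 37 °C, 30 min with N-arachidonoyl-[14C]-ethanolamine diluted with unlabelled AEA. [14C]-ethanolamine released was quantified by scintillation counting of the aqueous phase after extraction with 2 volumes CHCl3/MeOH 1:1. Values are means of three experiments.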

Experiment [4] in a line: Selectivity ratio of IC50 for human recombinant C-terminal His-tagged FAAH expressed in sf21 cells to IC50 for recombinant C-terminal His6-tagged human MAGL expressed in Escherichia coli. An outline of the steps:
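Ratio of IC50 values from two radiometric assays, each read by scintillation counting of the aqueous phase after CHCl3/MeOH 1:1 extraction. MGL assay: 10,000xg cytosolic fraction of human recombinant MGL (0.05 µg/sample), 50 mM Tris-HCl pH 7.0, 37 °C, 20 min, 2-arachidonoyl-[3H]-glycerol. FAAH assay: human recombinant FAAH (2 µg/sample), pH 9.5, 37 °C, 30 min, [14C]-anandamide. Means of three experiments.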

Experiment [5] concerns the target T2, Monoglyceride lipase. Put plainly: Inhibition of recombinant C-terminal His6-tagged human MAGL expressed in Escherichia coli using 2-arachidonoyl-[3H]-glycerol as substrate preincubated for 10 mins followed by substrate addition measured after 20 mins by scintillation counting method. The method in brief: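 Human recombinant MGL (10,000xg cytosolic fraction, 0.05 µg/sample) is pre-incubated with compound for 10 min. It is then incubated 20 min at 37 °C in 50 mM Tris-HCl pH 7.0 with 2-arachidonoyl-[3H]-glycerol diluted with unlabelled 2-AG. The mix is extracted with 2 vol CHCl3/MeOH 1:1, and [3H]-glycerol in the aqueous phase is counted by scintillation. Values are means of three experiments.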

Experiment [6] concerns the target T4, Fatty-acid amide hydrolase 1 (Rattus norvegicus, UniProt P97612).
T4 sequence (P97612 whole entry): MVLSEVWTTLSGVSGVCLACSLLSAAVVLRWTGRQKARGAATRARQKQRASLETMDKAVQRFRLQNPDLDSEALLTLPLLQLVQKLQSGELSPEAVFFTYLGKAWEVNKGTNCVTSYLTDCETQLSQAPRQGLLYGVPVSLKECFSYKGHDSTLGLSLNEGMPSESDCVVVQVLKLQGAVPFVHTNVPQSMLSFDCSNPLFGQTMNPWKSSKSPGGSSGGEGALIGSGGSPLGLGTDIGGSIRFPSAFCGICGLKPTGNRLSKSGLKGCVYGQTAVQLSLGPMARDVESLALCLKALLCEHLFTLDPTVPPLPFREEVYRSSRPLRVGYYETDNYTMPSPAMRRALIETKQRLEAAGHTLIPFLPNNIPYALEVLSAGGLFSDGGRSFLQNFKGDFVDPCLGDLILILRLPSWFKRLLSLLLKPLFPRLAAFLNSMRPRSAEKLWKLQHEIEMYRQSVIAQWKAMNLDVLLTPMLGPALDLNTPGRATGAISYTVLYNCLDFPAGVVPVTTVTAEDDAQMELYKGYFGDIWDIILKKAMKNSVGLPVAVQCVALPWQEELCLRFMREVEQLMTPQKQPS
Put plainly: Inhibition of FAAH in rat brain membranes using N-arachidonoyl-[14C]-ethanolamine as substrate assessed as reduction in [14C]ethanolamine production incubated for 30 mins by scintillation counting method. Type of experiment: cell membranes, Membrane. An outline of the steps:
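10,000×g membrane fraction of rat brain (70 µg per sample) incubated in 50 mM Tris-HCl pH 9.5 at 37 °C for 30 min with N-arachidonoyl-[14C]-ethanolamine diluted with AEA. Released [14C]-ethanolamine measured by scintillation counting of the aqueous phase after CHCl3/MeOH 1:1 extraction. Means of three experiments.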

Each structure is given as a SMILES string.

Consider `O=C(Oc1ccc([N+](=O)[O-])cc1)N1CCC(C(O)(c2ccc3c(c2)OCO3)c2ccc3c(c2)OCO3)CC1`, for which, in experiment [1], the IC50 was greater than 10 µM.

In the case of `O=C1[C@@H](c2ccc(F)cc2)[C@H](c2ccc3c(c2)OCO3)N1C1CCN(C(=O)n2cncn2)CC1`, the IC50 was found to be 0.0312 µM at Monoglyceride lipase [2], 7.74 µM in experiment [3] and 0.728 µM at Monoglyceride lipase [5]. For the same compound, in experiment [4], the Ratio IC50 turned out to be 248.

For `COc1ccc([C@H]2C(=O)N(C3CCN(C(=O)n4cncn4)CC3)[C@@H]2c2ccc(OC)c(OC)c2)cc1` (racemic), in experiment [6], the IC50 is 0.725 µM.

On to `O=C(N1CCCCC1)n1cncn1`, for which, at Monoglyceride lipase [2], the IC50 was greater than 10 µM.

Turning to `O=C1[C@H](c2ccc(F)cc2)[C@@H](c2ccc3c(c2)OCO3)N1C1CCN(Cc2ccccc2)CC1` (racemic), the IC50 on Monoglyceride lipase [2] is greater than 10 µM.

Turning to `O=C1[C@H](c2ccc(F)cc2)[C@@H](c2ccc3c(c2)OCO3)N1C1CCN(C(=O)n2cncn2)CC1` [listing 1 of 2 here], the IC50 on Monoglyceride lipase [2] stood at 0.0046 µM; in experiment [3], 4.05 µM; at Monoglyceride lipase [5] it was 0.104 µM.

As for `O=C1[C@H](c2ccc(F)cc2)[C@@H](c2ccc3c(c2)OCO3)N1C1CCN(C(=O)n2ccnc2)CC1` (racemic), at Monoglyceride lipase [2], the IC50 is greater than 10 µM.

On to `O=C1[C@H](c2ccc(F)cc2)[C@@H](c2ccc3c(c2)OCO3)N1C1CCNCC1` (racemic), for which the IC50 on Monoglyceride lipase [2] was greater than 10 µM.

As for `O=C(Oc1ccc([N+](=O)[O-])cc1)N1CCC(N2C(=O)[C@H](c3ccc(F)cc3)[C@H]2c2ccc3c(c2)OCO3)CC1` (racemic), the values for the IC50 (on Monoglyceride lipase [2]; in experiment [3]) were 0.00141 µM and greater than 10 µM, respectively. In experiment [4], the Ratio IC50 is greater than 7.

Regarding `O=C1[C@H](c2ccc(F)cc2)[C@@H](c2ccc3c(c2)OCO3)N1C1CCN(C(=O)n2cncn2)CC1` [listing 2 of 2 here], the Ratio IC50 in experiment [4] was determined as 880.

With `O=C(OC(C(F)(F)F)C(F)(F)F)N1CCC(N2C(=O)[C@H](c3ccc(F)cc3)[C@H]2c2ccc3c(c2)OCO3)CC1` (racemic), the IC50 in experiment [6] is greater than 50 µM.

For `COc1ccc([C@H]2C(=O)N(C3CCN(C(=O)n4cncn4)CC3)[C@@H]2c2ccc(OC)cc2)cc1` (racemic), in experiment [6], the IC50 stood at 3.68 µM.

As for `COc1ccc([C@H]2C(=O)N(C3CCN(C(=O)n4cncn4)CC3)[C@@H]2c2ccc(OC)c(OC)c2)cc1OC` (racemic), in experiment [6], the 50% inhibitory concentration (IC50) was greater than 10 µM.

Turning to `COc1ccc([C@H]2C(=O)N(C3CCN(C(=O)n4cncn4)CC3)[C@@H]2c2ccc3c(c2)OCO3)cc1` (racemic), the IC50 in experiment [6] is 2.59 µM.
